Compound activity (PubChem)
M1 agonist – M1 muscarinic receptor agonism; B-score at 10 µM; CHO-M1 cells, Fluo-4 calcium fluorescence, agonist mode; stronger effect = higher value; 3% of 64,000 active;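 active means fluorescence rise, raw or as B-score row- and column-corrected plate score, outside the 99.7% band of its plate's samples, either direction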
M1 antagonist – blocks the rat M1 muscarinic receptor response to acetylcholine; AID 628; B-score at 10 µM; 3.4% of 64,000 active; CHO-M1 cells, Fluo-4 calcium, ACh EC80 antagonist mode; stronger effect = lower value; P08482;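 active means calcium fluorescence response, raw or row-and-column corrected B-score, differing from the plate sample mean either way at a set confidence level, mostly lower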
BAP1 inh – human BAP1 deubiquitinase inhibition; Q92560; recombinant BAP1, Ub-AMC hydrolysis fluorescence kinetic; stronger effect = lower value; calls only at 20 µM; 0.48% of 72,000 active;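 active means activity remaining at or below 50% of control, provided the compound also passes the data quality filters; inactive means the rest, including low values that fail the filters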;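 further: 100% = DMSO wells rate and 0% = substrate alone blank rate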
Target sequence (Q92560 whole entry, looked up): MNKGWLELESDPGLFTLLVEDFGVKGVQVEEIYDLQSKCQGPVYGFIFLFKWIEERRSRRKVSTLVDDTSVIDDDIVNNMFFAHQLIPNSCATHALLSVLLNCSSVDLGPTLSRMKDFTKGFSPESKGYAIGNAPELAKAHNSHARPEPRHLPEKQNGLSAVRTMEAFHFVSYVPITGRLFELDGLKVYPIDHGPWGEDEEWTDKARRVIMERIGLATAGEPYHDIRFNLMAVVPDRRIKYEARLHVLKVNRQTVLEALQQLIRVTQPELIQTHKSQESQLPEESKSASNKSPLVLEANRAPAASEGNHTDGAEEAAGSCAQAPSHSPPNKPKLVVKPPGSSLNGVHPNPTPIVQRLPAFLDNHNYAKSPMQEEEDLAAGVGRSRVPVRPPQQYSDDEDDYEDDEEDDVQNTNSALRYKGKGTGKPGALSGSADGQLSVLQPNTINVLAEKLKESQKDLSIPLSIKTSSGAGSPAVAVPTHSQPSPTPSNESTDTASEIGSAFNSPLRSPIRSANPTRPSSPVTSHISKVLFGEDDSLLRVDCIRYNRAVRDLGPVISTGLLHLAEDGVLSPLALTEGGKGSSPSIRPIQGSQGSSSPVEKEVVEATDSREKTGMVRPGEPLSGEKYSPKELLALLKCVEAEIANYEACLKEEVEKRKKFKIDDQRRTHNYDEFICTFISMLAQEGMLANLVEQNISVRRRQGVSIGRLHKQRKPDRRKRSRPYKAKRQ
tolC growth inh – E. coli tolC mutant growth inhibition; AID 573; growth inhibition, % at 10 µM (by protocol); 2.2% of 65,000 active; E. coli BW25113 tolC mutant growth, OD615;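 active means growth inhibition at or above a cutoff equal to the mean over every tested compound plus 3 SD, cut at about 60% in these data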;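 further: growth measured after 20 h incubation at 37 °C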
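Test system: E. coli BW25113 ΔtolC::kan bacteria; incubation: 37 °C, 20 h exposure; medium: LB broth supplemented with 50 µg/mL kanamycin; read-out basis: percent growth inhibition; signal: A615 absorbance measurement; compound: 10 µM final, single dose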
Ecoli WT expand – blocks growth of wild type E. coli BW25113 | OD600 absorbance | growth inhibition, % at 100 µM | 0.15% of 98,000 active;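 active means growth inhibition above about 50% at one test dose, limit read from the data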;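 further: growth measured after 20 h incubation at 37 °C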
Hsp90 block – displaces geldanamycin probe from tumor Hsp90 | inhibition, % at 30 µM | 0.35% of 64,000 active | AID 429 | P07900 | NCI-N417 lysate Hsp90, Cy3B-geldanamycin FP displacement;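 active means inhibition above 50%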;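 further: 0% = tracer plus lysate wells and 100% = tracer alone without lysate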
M1 ag confirm – rat M1 muscarinic agonism, confirmation. AID 1488. CHO-M1 cells, Fluo-4 calcium fluorescence, agonist mode; actives lie on both sides. shares compounds with M1 agonist. 19% of 1,700 active. fluorescence change (max-min) at 10 µM;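 active means fluorescence change differs from the solvent-only DMSO control mean at a set confidence level in both duplicate runs; inconclusive means differs from solvent-only control mean in just one of two runs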;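 further: an EC20 dose of acetylcholine follows compound addition during the same imaging run; raw fluorescence intensity difference in instrument units with no normalization to controls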
M4 agonist ctr – counter-screen for M1 agonists: activity at rat M4 receptor | shares compounds with M1 agonist | CHO M4/Gqi5 cells, Fluo-4 calcium fluorescence, agonist mode; actives lie on both sides | fluorescence change (max-min) at 10 µM | 9% of 1,700 active | AID 1741;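 active means fluorescence change differing from the plate's solvent-only control wells at 99.7% confidence in both duplicates, whether higher or lower; inconclusive means differs from solvent controls in only one of two duplicates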
The depositor's hits bear a star. Sampled rows, rich in hits. Any-hit rate of the full collection: about 5.1%.

Results for CCOC(=O)c1c(NC(C)=O)sc2c1CCC(C=NC(C)(C)C)=C2Sc1ccccc1 ?
BAP1 inh: inactive

What do the screens show for `Cc1ccc(S(=O)(=O)Nc2ccc3c(c2)C(=O)NC3=O)cc1`?
BAP1 inh: inactive

What do the screens show for `COc1ccc(C2C(C(=O)c3cccs3)=C(O)C(=O)N2c2nncs2)cc1` (stereo not given)?
M1 agonist: 93*; M1 antagonist: -0.11; tolC growth inh: -22; Ecoli WT expand: -3; M1 ag confirm: 439*; M4 agonist ctr: 339*

What do the screens show for `COCCOC(=O)c1c(C)nc(SCC(=O)Nc2ccc(OC)cc2)c(C#N)c1-c1ccco1`?
M1 agonist: 0.0046; M1 antagonist: 0.48; BAP1 inh: inactive; tolC growth inh: 1; Ecoli WT expand: 15; Hsp90 block: -5

How did O=C(Nc1ccccc1N1CCN(C(=O)c2ccc(Cl)cc2)CC1)c1cc2ccccc2o1 do in these assays?
M1 agonist: 4.6*; M1 antagonist: 2.8*; tolC growth inh: 20; Ecoli WT expand: -10; Hsp90 block: -8; M1 ag confirm: -20; M4 agonist ctr: inconclusive

Results for c1ccc2c(CCNc3ncnc4nc[nH]c34)c[nH]c2c1 ?
M1 agonist: 3.9*; M1 antagonist: -0.17; BAP1 inh: inactive; tolC growth inh: -7; Ecoli WT expand: 6; Hsp90 block: 2; M1 ag confirm: -9.3; M4 agonist ctr: -20

How did O=C(CCCCCNc1nc(=S)[nH]c2ccccc12)N1CCN(c2ccccn2)CC1 do in these assays?
M1 agonist: 15*; M1 antagonist: -1.6; BAP1 inh: inactive; tolC growth inh: 22; Ecoli WT expand: 2; Hsp90 block: -9; M1 ag confirm: -9; M4 agonist ctr: -32

What do the screens show for `CN1CC=C2C(C#N)=C(N)C(C#N)(C#N)C(c3cccc(Cl)c3Cl)C2C1` (stereo not given)?
M1 agonist: 64*; M1 antagonist: 0.68; BAP1 inh: inactive; tolC growth inh: 16; Ecoli WT expand: 1; Hsp90 block: -12; M1 ag confirm: 243*; M4 agonist ctr: 236*

What do the screens show for `O=C(COC(=O)c1c2c(nc3ccccc13)CCCC2)Nc1ccc2c(c1)OCO2`?
M1 agonist: 13*; M1 antagonist: -2*; tolC growth inh: 47; Ecoli WT expand: -8; Hsp90 block: -3; M1 ag confirm: inconclusive; M4 agonist ctr: -16

Results for COC(=O)c1ccc(C(=O)OC)c(NC(=O)CCC(=O)O)c1 ?
M1 agonist: 4.2*; M1 antagonist: 1.2; BAP1 inh: inactive; tolC growth inh: -1; Ecoli WT expand: 1; Hsp90 block: 0; M1 ag confirm: -7.7; M4 agonist ctr: -16

How did O=C(OCc1nc2ccccc2s1)C1CCN(C2=NS(=O)(=O)c3ccccc32)CC1 do in these assays?
M1 agonist: 4.6*; M1 antagonist: -0.11; tolC growth inh: -2; Ecoli WT expand: -5; Hsp90 block: -9; M1 ag confirm: inconclusive; M4 agonist ctr: -75

How did COc1ccc([N+](=O)[O-])cc1CSc1nc2ccc(N3C(=O)c4ccc([N+](=O)[O-])cc4C3=O)cc2s1 do in these assays?
BAP1 inh: inactive

Results for Nc1c(C(=O)c2ccccc2)oc2ccc(Br)cc12 ?
M1 agonist: -2.2*; M1 antagonist: 0.63; BAP1 inh: inactive; tolC growth inh: -3; Ecoli WT expand: -1; Hsp90 block: -1; M1 ag confirm: inconclusive; M4 agonist ctr: -36

Results for C=C(C)Cn1c(=O)c2c(nc3n2CCN3c2cccc(Cl)c2C)n(C)c1=O ?
M1 agonist: 3*; M1 antagonist: -1.6; BAP1 inh: inactive; tolC growth inh: 14; Hsp90 block: -3; M1 ag confirm: -12; M4 agonist ctr: -32

Results for N#Cc1nc(COc2ccc(F)cc2)oc1N1CCC(Cc2ccccc2)CC1 ?
M1 agonist: 9.3*; M1 antagonist: -0.46; BAP1 inh: inactive; tolC growth inh: 30; Ecoli WT expand: -2; Hsp90 block: -1; M1 ag confirm: 16; M4 agonist ctr: -49

Results for CCCC(C)C(=O)Nc1ccccc1C(=O)OCC (stereo not given) ?
Ecoli WT expand: 10

What do the screens show for `Cc1ccc(S(=O)(=O)N2CCN(C(=O)CN3CCOCC3)C2c2ccccc2)cc1` (stereo not given)?
M1 agonist: 6.2*; M1 antagonist: 0.68; BAP1 inh: inactive; tolC growth inh: -8; Ecoli WT expand: 5; Hsp90 block: -3; M1 ag confirm: -12; M4 agonist ctr: -29

Results for O=C(c1cccc(Cl)c1)N1c2ccccc2Sc2ccccc21 ?
BAP1 inh: inactive

What do the screens show for `CC12CN3CC(C)(CN(C1)C3c1cc(Br)ccc1O)C2=O` (stereo not given)?
M1 agonist: -0.39; M1 antagonist: 0.015; BAP1 inh: inactive; tolC growth inh: -5; Ecoli WT expand: 0; Hsp90 block: -4

How did N#CC1(c2ccc(Cl)cc2)CCCC1 do in these assays?
BAP1 inh: inactive

What do the screens show for `Cc1c(C(=O)NCC2COc3ccccc3O2)oc2ccc(S(=O)(=O)N3CCOCC3)cc12` (stereo not given)?
M1 agonist: 16*; M1 antagonist: -2.4*; tolC growth inh: 33; Ecoli WT expand: -14; M1 ag confirm: -13; M4 agonist ctr: inconclusive

Results for CC(=O)Nc1ccc(OC(=O)c2ccccc2NC(=O)c2ccccc2Br)cc1 ?
BAP1 inh: inactive

What do the screens show for `Cc1nc(-c2c(C(F)(F)F)noc2-c2ccc(O)cc2O)cs1`?
Ecoli WT expand: 4

How did CC(=O)c1c(C)n(C)c2ccc(OC(=O)c3cccc(Br)c3)cc12 do in these assays?
BAP1 inh: inactive

What do the screens show for `Cc1c(Nc2nc3ccccc3nc2N2CCN(c3ccccc3)CC2)c(=O)n(-c2ccccc2)n1C`?
M1 agonist: 3.6*; M1 antagonist: -0.61; BAP1 inh: inactive; tolC growth inh: 11; Ecoli WT expand: -6; Hsp90 block: -6; M1 ag confirm: -7.7; M4 agonist ctr: -11

Results for Cc1ccc(-n2c(O)c(/C=N/n3cnnc3)c3ccccc3c2=O)cc1 ?
M1 agonist: 26*; M1 antagonist: 0.14; BAP1 inh: inactive; tolC growth inh: 6; Ecoli WT expand: 2; Hsp90 block: -2; M1 ag confirm: 121*; M4 agonist ctr: 54
